Measured values taken from paper PMC2647857 (Journal of the American Chemical Society, 2009).
“And” between values parts separate entries of the source, which are not always exact repeats. Equal entries are not always repeated. Where two headings read alike, the source gives them in different places.

How the values were obtained:
NP1-E55Q = NP1-E55Q (Rhodnius prolixus, UniProt Q26239, E78Q); experiment: biochemical; assay type: binding
[1] = Imidazole binding constant to Fe; set-up: species or system Rhodnius prolixus
[2] = Spectroelectrochemical midpoint potential of the NO complex; assay type: physicochemical, Rhodnius prolixus; settings: for ΔpHΔ(Em,NO) = ΔEm,NO(pH7.5) − ΔEm,NO(pH5.5) / ΔEm,NO = Em(mutant)−Em(standard) / Em,NO: NO bound
Method in brief: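 Spectroelectrochemistry of ~0.05 mM E. coli-expressed protein in 0.1 M sodium phosphate or acetate at pH 5.5, 6.5 and 7.5, 27 ± 1 °C. SNAP supplied NO at a level fully complexing both oxidation states. Ag/AgCl reference ([…] mV vs SHE). Absorbance versus applied potential fit to Nernst equation; pH dependence and mutant−standard differences derived.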

[3] = Spectroelectrochemical midpoint potential, ligand-free; assay type: physicochemical, Rhodnius prolixus; settings: for ΔEm = Em(mutant)−Em(standard) / Em: ligand-free
[4] = Histamine binding constant to Fe; set-up: species or system Rhodnius prolixus; settings: pH 7.5
[5] = NO bound, cited from earlier work
[6] = ligand-free, cited from earlier work
[7] = read-out: Kd for NO dissociation, Fe(III), cited from earlier work
[8] = NO binding constant to Fe; set-up: species or system Rhodnius prolixus; settings: pH 7.5

NP1-E55Q, sequence (Q26239 24-207 E78Q): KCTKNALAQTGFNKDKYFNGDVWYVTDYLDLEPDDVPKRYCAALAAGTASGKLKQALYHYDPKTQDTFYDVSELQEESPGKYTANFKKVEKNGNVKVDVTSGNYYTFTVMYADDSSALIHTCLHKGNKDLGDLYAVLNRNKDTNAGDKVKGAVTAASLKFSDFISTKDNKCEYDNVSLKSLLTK

Molecule	ΔpHΔ(Em,NO) = ΔEm,NO(pH7.5) − ΔEm,NO(pH5.5) [2] [mV]	ΔEm,NO = Em(mutant)−Em(standard) ([2]; pH 5.5)	Em,NO ([2]; pH 5.5, 27 °C) [mV vs. SHE]	ΔEm,NO = Em(mutant)−Em(standard) ([2]; pH 6.5) [mV]	Em,NO ([2]; pH 6.5, 27 °C) [mV vs. SHE]	ΔEm,NO = Em(mutant)−Em(standard) ([2]; pH 7.5)	Em,NO ([2]; pH 7.5, 27 °C) [mV vs. SHE]	ΔEm = Em(mutant)−Em(standard) ([3]; pH 5.5) [mV]	Em ([3]; pH 5.5, 27 °C) [mV vs. SHE]	ΔEm = Em(mutant)−Em(standard) ([3]; pH 6.5) [mV]	Em ([3]; pH 6.5, 27 °C) [mV vs. SHE]	ΔEm = Em(mutant)−Em(standard) ([3]; pH 7.5) [mV]	Em ([3]; pH 7.5, 27 °C) [mV vs. SHE]	other results
c1c[nH]cn1 [imidazole, imidazole (ImH)]														Kd (NP1-E55Q): 200 nM
NP2-D1A,D29A: site-directed mutant of NP2-D1A, D29 replaced by Ala	50±3	−28±2 mV	20±1	26±2	36±1	22±2 mV	2±1	−17±3	−334±3	19±6	−308±3	12±3	−313±1	binding constant of imidazole larger than that of histamine ([1]; pH 7.5): 1.3 log units
NP2-D1A,D31A: site-directed mutant of NP2-D1A, D31 replaced by Ala	22±3	−10±2 mV	38±2	−3±2	7±2	12±3 mV	−8±2	−55±6	−373±6	−45±9	−372±8	−41±4	−366±3	
NP2-D1A,D36A: site-directed mutant of NP2-D1A, D36 replaced by Ala	39±5	−12±4 mV	36±4	20±2	30±2	28±3 mV	8±2	25±4	−293±3	11±7	−315±4	18±5	−307±4	
NP2-D1A,D89A: site-directed mutant of NP2-D1A, D89 replaced by Ala	33±3	3 mV and 3±2 mV		9±2	19±1	37 mV and 37±2 mV	17±2	34±3	−284±3	23±7	−304±4	5±4	−320±3	
NP2-D1A,D99A: site-directed mutant of NP2-D1A, D99 replaced by Ala	21±2	−10±2 mV	38±1	−1±3	9±2	11±2 mV	−9±1	14±4	−304±4	13±6	−314±1	−12±5	−337±4	
NP2-D1A,D128A: site-directed mutant of NP2-D1A, D128 replaced by Ala	38±4	−16±4 mV	32±3	−8±2	2±1	22±2 mV	2±1	7±4	−311±4			−57±4	−382±3	
NP2-D1A,E53Q: site-directed mutant of NP2-D1A, buried E53 replaced by Gln	64±4	40±3 mV	88±3	95±2	105±1	104 mV and 104±3 mV	84±2					10±4	−316±3	
NP2-D1A,E100A: site-directed mutant of NP2-D1A, E100 replaced by Ala	24±3	−5±2 mV	43±2	−5±2	5±1	19±2 mV	0±1	6±6	−312±6	17±7	−310±3	−32±6	−357±5	larger histamine binding constant than standard [4]: 0.7 log units
NP2-D1A,E124A: site-directed mutant of NP2-D1A, E124 replaced by Ala	−2±6	4±5 mV	52±5			2±3 mV	−18±3	125±4	−193±4			7±4	−318±2	increase in imidazole binding constant ([1]; at both pH values (5.5 and 7.5)): 0.7 log units
NP2-D1A,K127A: site-directed mutant of NP2-D1A, K127 replaced by Ala	27±5	−27±3 mV	21±2	−4±2	6±2		−20±4	−9±5	−327±5	−2±6	−329±3	−54±4	−379±2	midpoint potential more negative with respect to NP2-D1A ([3]; pH 7.5, absence of NO): 54 mV
NP2-D1A: D1A mutant of NP2 with M0 cleaved during expression, used as standard														Em,NO ([5]; pH 5.5, 27 °C ref 20): 48±1 mV vs. SHE; Em,NO ([5]; pH 6.5, 27 °C ref 20): 10±1 mV vs. SHE; Em,NO ([5]; pH 7.5, 27 °C ref 20): −20±1 mV vs. SHE; decrease of NO-bound Em between pH 5.5 and 7.5 ([2]; NO complex): 68 mV; pH dependence of Em, negative shift ([2]; NO complex, pH 5.5–7.5 range): 34 mV/pH unit; Em ([6]; pH 5.5, 27 °C ref 20): −318±1 mV vs. SHE; Em ([6]; pH 6.5, 27 °C ref 20): −327±6 mV vs. SHE; Em ([6]; pH 7.5, 27 °C ref 20): −325±3 mV vs. SHE
NP2–M0D1: recombinant wild-type nitrophorin 2 expressed with the N-terminal methionine present														Kd ([7]; pH 5.5 ref 19): 1 nM; Kd ([7]; pH 7.5 ref 19): 20 nM; NO formation constant Kf, Fe(III) form [8]: 2e+08 M⁻¹; Kd ([8]; read-out: NO dissociation constant Kd, Fe(III) form): 5 nM
